Here are results for 7 compounds from ChEMBL document CHEMBL4665830, “Self-Adjuvanting Cancer Vaccines from Conjugation-Ready Lipid A Analogues and Synthetic Long Peptides” (J Med Chem, 2020).

Experiment [1] concerns the target T1, Toll-like receptor 4 (Mus musculus) (UniProt Q9QUK6).
T1 sequence (whole entry): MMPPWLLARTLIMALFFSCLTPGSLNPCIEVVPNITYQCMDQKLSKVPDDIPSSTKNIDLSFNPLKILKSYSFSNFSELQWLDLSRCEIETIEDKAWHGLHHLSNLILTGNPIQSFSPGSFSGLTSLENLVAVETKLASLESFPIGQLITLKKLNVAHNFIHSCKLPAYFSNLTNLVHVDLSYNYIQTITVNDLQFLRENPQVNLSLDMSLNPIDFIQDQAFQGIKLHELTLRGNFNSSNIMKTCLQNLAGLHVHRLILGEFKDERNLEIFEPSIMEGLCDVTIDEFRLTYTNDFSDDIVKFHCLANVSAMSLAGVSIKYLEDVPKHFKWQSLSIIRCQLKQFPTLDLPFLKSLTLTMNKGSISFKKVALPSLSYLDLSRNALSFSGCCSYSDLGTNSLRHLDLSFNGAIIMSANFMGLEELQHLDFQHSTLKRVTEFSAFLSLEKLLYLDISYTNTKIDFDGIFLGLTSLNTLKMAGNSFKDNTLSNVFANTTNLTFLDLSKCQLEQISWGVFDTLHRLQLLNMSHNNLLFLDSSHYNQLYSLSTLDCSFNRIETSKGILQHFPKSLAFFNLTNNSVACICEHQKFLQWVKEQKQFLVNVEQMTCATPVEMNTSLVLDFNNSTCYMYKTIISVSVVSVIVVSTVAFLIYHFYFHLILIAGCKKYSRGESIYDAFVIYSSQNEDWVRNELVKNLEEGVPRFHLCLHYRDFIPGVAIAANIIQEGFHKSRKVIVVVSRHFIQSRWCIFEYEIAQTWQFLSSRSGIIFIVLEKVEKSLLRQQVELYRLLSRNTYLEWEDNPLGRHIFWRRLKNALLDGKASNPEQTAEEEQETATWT
Put plainly: Activation of TLR4 in C57BL/6 mouse dendritic cells assessed as induction of IL-12p40 secretion at 0.098 to 100 nM incubated for 24 hrs by ELISA. To be noted: Dendritic cell, dose nM 0.098-100, time 24.0 hrs. An outline of the steps: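 D1 cells (immature spleen-derived DC line, C57BL/6 H-2b), 50 000 per well in R1-supplemented IMDM, given an equal volume of 2x compound in medium (500 μM DMSO stocks, sonicated 15 min). Incubated 24 h at 37 °C; IL-12p40 in supernatant measured by ELISA. MPLA served as TLR4 control; unconjugated peptide as negative control.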
A general note: In an ELISA, binding on a coated surface is turned into a signal by an enzyme label.

The subject of experiment [2] is Mus musculus. Put plainly: Induction of T-cell activation in C57BL/6 mouse assessed as increase in SIINFEKL-specific CD8+ T cells level in inguinal lymph nodes at 5 nmol dosed intradermally followed by booster dose after 14 days and 1 week later injection of cells loaded with SIINFEKL peptide and measured after 18 hrs post last dose by CFSE staining based flow cytometric analysis. The class given is functional, organism-based. To be noted: time 21.0 day. On the technique in general: Flow cytometry measures light scatter and fluorescence of single cells or particles in a stream.

Experiment [3] has as its system Mus musculus. Put plainly: Induction of T-cell activation in C57BL/6 mouse assessed as induction of specific killing of the SIINFEKL-loaded target cells in spleen at 5 nmol dosed intradermally followed by booster dose after 14 days and 1 week later injection of cells loaded with SIINFEKL peptide and measured after 18 hrs post last dose by CFSE staining based flow cytometric analysis. As to conditions: time 21.0 day. The class given is functional, organism-based.

The subject of experiment [4] is Mus musculus. Put plainly: Induction of T-cell activation in C57BL/6 mouse assessed as induction of differentiation into effector memory T cells at 5 nmol dosed intradermally followed by booster dose after 14 days and measured after 7 days. The class given is functional, organism-based. To be noted: time 21.0 day.
Experiment [5] relates to Mus musculus. Put plainly: Induction of T-cell activation in C57BL/6 mouse assessed as induction of differentiation into memory CD127+/KLRG1low responses at 5 nmol dosed intradermally followed by booster dose after 14 days and measured after 7 days. The class given is functional, organism-based. To be noted: time 21.0 day.
Experiment [6] relates to Mus musculus. Briefly: Induction of T-cell activation in C57BL/6 mouse assessed as induction of SIINFEKL-specific T-cell responses in inguinal lymph nodes at 5 nmol dosed intradermally followed by booster dose after 14 days and measured after 8 days. As to conditions: time 22.0 day. The class given is functional, organism-based.
Experiment [7] relates to Mus musculus. Briefly: Induction of T-cell activation in C57BL/6 mouse assessed as induction of SIINFEKL-specific T-cell responses in spleen at 5 nmol dosed intradermally followed by booster dose after 14 days and measured after 8 days. The format is functional, organism-based. To be noted: time 22.0 day.
The test system of experiment [8] is Mus musculus. Put plainly: Induction of T-cell activation in C57BL/6 mouse assessed as induction of SIINFEKL-specific T-cell responses in blood at 5 nmol dosed intradermally. The class given is functional, organism-based.
Experiment [9] concerns Mus musculus. Briefly: Induction of T-cell activation in C57BL/6 mouse assessed as induction of SIINFEKL-specific T-cell responses in blood at 5 nmol dosed intradermally followed by booster dose after 14 days and measured after 7 days. The class given is functional, organism-based. To be noted: time 21.0 day.
In the next experiment the test system is B3Z. Briefly: Induction of T-cell activation in SIINFEKL-specific mouse B3Z cells at 0.875 to 7 uM by colorimetry based in-vitro antigen presentation assay. The format is functional. To be noted: dose microM 0.875-7.

Calls of active or inactive are those of the source. The rule behind the calls is not given here. Where a SMILES comes first, the peptide text is derived from it. [ ]: non-standard residue; d: D form. The star is where a group is joined. X1 = CCCCCCCCCCC[C@H](CC(=O)N[C@H]1[C@H](OC[C@H](NC(=O)C[C@@H](CCCCCCCCCCC)OC(=O)CCCCCCCCC)C(=O)O)O[C@H](CNC(=O)COCCOCCOCCNC(=O)CCCN2C(=O)CC(*)C2=O)[C@@H](OP(=O)(O)O)[C@@H]1OC(=O)C[C@@H](CCCCCCCCCCC)OC(=O)CCCCCCCCC)OC(=O)CCCCCCCCC; X2 = CCCCCCCCCCC[C@H](CC(=O)N[C@H]1[C@H](OC[C@H](NC(=O)C[C@@H](CCCCCCCCCCC)OC(=O)CCCCCCCCC)C(=O)O)O[C@H](COC(=O)COCCOCCOCCNC(=O)CCCN2C(=O)CC(*)C2=O)[C@@H](OP(=O)(O)O)[C@@H]1OC(=O)C[C@@H](CCCCCCCCCCC)OC(=O)CCCCCCCCC)OC(=O)CCCCCCCCC; Mpa = O=C(O)CCS

As to `CCCCCCCCCCC[C@H](CC(=O)N[C@H]1[C@H](OC[C@H](NC(=O)C[C@@H](CCCCCCCCCCC)OC(=O)CCCCCCCCC)C(=O)O)O[C@H](COC(=O)COCCOCCOCCNC(C)=O)[C@@H](OP(=O)(O)O)[C@@H]1OC(=O)C[C@@H](CCCCCCCCCCC)OC(=O)CCCCCCCCC)OC(=O)CCCCCCCCC`, the outcome in experiment [1] (filed as activator) was Active.
Turning to `CCCCCCCCCCC[C@H](CC(=O)N[C@H]1[C@H](OC[C@H](NC(=O)C[C@@H](CCCCCCCCCCC)OC(=O)CCCCCCCCC)C(=O)O)O[C@H](COC(=O)CCCCCCCCCCNC(C)=O)[C@@H](OP(=O)(O)O)[C@@H]1OC(=O)C[C@@H](CCCCCCCCCCC)OC(=O)CCCCCCCCC)OC(=O)CCCCCCCCC`, the result in experiment [1] was inactive.
Regarding `CCCCCCCCCCC[C@H](CC(=O)N[C@H]1[C@H](OC[C@H](NC(=O)C[C@@H](CCCCCCCCCCC)OC(=O)CCCCCCCCC)C(=O)O)O[C@H](CNC(=O)COCCOCCOCCNC(C)=O)[C@@H](OP(=O)(O)O)[C@@H]1OC(=O)C[C@@H](CCCCCCCCCCC)OC(=O)CCCCCCCCC)OC(=O)CCCCCCCCC`, in experiment [1] (filed as activator), the result was Active.
`CCCCCCCCCCC[C@H](CC(=O)N[C@H]1[C@H](OC[C@H](NC(=O)C[C@@H](CCCCCCCCCCC)OC(=O)CCCCCCCCC)C(=O)O)O[C@H](CNC(=O)COCCOCCOCCNC(=O)CCCN2C(=O)CC(SCCC(=O)N[C@@H](CC(=O)O)C(=O)N[C@@H](CCC(=O)O)C(=O)N[C@H](C(=O)N[C@@H](CO)C(=O)NCC(=O)N[C@@H](CC(C)C)C(=O)N[C@@H](CCC(=O)O)C(=O)N[C@@H](CCC(N)=O)C(=O)N[C@@H](CC(C)C)C(=O)N[C@@H](CCC(=O)O)C(=O)N[C@@H](CO)C(=O)N[C@H](C(=O)N[C@H](C(=O)N[C@@H](CC(N)=O)C(=O)N[C@@H](Cc3ccccc3)C(=O)N[C@@H](CCC(=O)O)C(=O)N[C@@H](CCCCN)C(=O)N[C@@H](CC(C)C)C(=O)N[C@@H](C)C(=O)N[C@@H](C)C(=O)N[C@@H](C)C(=O)N[C@@H](C)C(=O)N[C@@H](C)C(=O)N[C@@H](CCCCN)C(N)=O)[C@@H](C)CC)[C@@H](C)CC)C(C)C)C2=O)[C@@H](OP(=O)(O)O)[C@@H]1OC(=O)C[C@@H](CCCCCCCCCCC)OC(=O)CCCCCCCCC)OC(=O)CCCCCCCCC` (stereo not given in full) ([Mpa](X1)DEVSGLEQLESIINFEKLAAAAAK-NH2): the outcome with Mus musculus [2], in the experiment on Mus musculus [3], in the experiment on Mus musculus [4], in the experiment on Mus musculus [5], in the experiment on Mus musculus [6] and in the experiment with Mus musculus [7] was Active. Moreover, the outcome with Mus musculus [8], in the experiment with Mus musculus [9] and in the experiment with B3Z was Active. Further, in experiment [1], the result was inactive.
Consider `CCCCCCCCCCC[C@H](CC(=O)N[C@H]1[C@H](OC[C@H](NC(=O)C[C@@H](CCCCCCCCCCC)OC(=O)CCCCCCCCC)C(=O)O)O[C@H](CO)[C@@H](OP(=O)(O)O)[C@@H]1OC(=O)C[C@@H](CCCCCCCCCCC)OC(=O)CCCCCCCCC)OC(=O)CCCCCCCCC`, for which the result (with Mus musculus [8]; in the experiment with B3Z; in [1] (filed as activator)) was Active.
In the case of `CCCCCCCCCCC[C@H](CC(=O)N[C@H]1[C@H](OC[C@H](NC(=O)C[C@@H](CCCCCCCCCCC)OC(=O)CCCCCCCCC)C(=O)O)O[C@H](COC(=O)COCCOCCOCCNC(=O)CCCN2C(=O)CC(SCCC(=O)N[C@@H](CC(=O)O)C(=O)N[C@@H](CCC(=O)O)C(=O)N[C@H](C(=O)N[C@@H](CO)C(=O)NCC(=O)N[C@@H](CC(C)C)C(=O)N[C@@H](CCC(=O)O)C(=O)N[C@@H](CCC(N)=O)C(=O)N[C@@H](CC(C)C)C(=O)N[C@@H](CCC(=O)O)C(=O)N[C@@H](CO)C(=O)N[C@H](C(=O)N[C@H](C(=O)N[C@@H](CC(N)=O)C(=O)N[C@@H](Cc3ccccc3)C(=O)N[C@@H](CCC(=O)O)C(=O)N[C@@H](CCCCN)C(=O)N[C@@H](CC(C)C)C(=O)N[C@@H](C)C(=O)N[C@@H](C)C(=O)N[C@@H](C)C(=O)N[C@@H](C)C(=O)N[C@@H](C)C(=O)N[C@@H](CCCCN)C(N)=O)[C@@H](C)CC)[C@@H](C)CC)C(C)C)C2=O)[C@@H](OP(=O)(O)O)[C@@H]1OC(=O)C[C@@H](CCCCCCCCCCC)OC(=O)CCCCCCCCC)OC(=O)CCCCCCCCC` (stereo not given in full) ([Mpa](X2)DEVSGLEQLESIINFEKLAAAAAK-NH2), the result in the experiment with Mus musculus [4], with Mus musculus [5], in the experiment on Mus musculus [6], with Mus musculus [7], with Mus musculus [8] and in the experiment on Mus musculus [9] was Active. Moreover, the outcome (with B3Z; in [1] (filed as activator)) was Active.
In the case of `CCCCCCCCCCC[C@@H](O)CC(=O)N[C@@H]1[C@@H](OC(=O)C[C@H](O)CCCCCCCCCCC)[C@H](O)[C@@H](CO[C@@H]2O[C@H](CO)[C@@H](OP(=O)(O)O)[C@H](OC(=O)C[C@@H](CCCCCCCCCCC)OC(=O)CCCCCCCCC)[C@H]2NC(=O)C[C@@H](CCCCCCCCCCC)OC(=O)CCCCCCCCC)O[C@H]1O`, in [1] (filed as activator), the result was Active.
